Measurements reported in ChEMBL document CHEMBL2074537, “Interaction of 31 beta-lactam antibiotics with the H+/peptide symporter PEPT2: analysis of affinity constants and comparison with PEPT1” (Eur J Pharm Biopharm, 2005).
“And” between values parts separate entries of the source, which are not always exact repeats. Identical values can stand only once.

Key:
[1] = target: T1, Solute carrier family 15 member 2 (Rattus norvegicus, UniProt Q63424); assay: TP_TRANSPORTER: inhibition of Gly-Sar uptake (pH6.0) in SKPT cells; assay type: functional, cell-based
T1 sequence (Q63424 whole entry): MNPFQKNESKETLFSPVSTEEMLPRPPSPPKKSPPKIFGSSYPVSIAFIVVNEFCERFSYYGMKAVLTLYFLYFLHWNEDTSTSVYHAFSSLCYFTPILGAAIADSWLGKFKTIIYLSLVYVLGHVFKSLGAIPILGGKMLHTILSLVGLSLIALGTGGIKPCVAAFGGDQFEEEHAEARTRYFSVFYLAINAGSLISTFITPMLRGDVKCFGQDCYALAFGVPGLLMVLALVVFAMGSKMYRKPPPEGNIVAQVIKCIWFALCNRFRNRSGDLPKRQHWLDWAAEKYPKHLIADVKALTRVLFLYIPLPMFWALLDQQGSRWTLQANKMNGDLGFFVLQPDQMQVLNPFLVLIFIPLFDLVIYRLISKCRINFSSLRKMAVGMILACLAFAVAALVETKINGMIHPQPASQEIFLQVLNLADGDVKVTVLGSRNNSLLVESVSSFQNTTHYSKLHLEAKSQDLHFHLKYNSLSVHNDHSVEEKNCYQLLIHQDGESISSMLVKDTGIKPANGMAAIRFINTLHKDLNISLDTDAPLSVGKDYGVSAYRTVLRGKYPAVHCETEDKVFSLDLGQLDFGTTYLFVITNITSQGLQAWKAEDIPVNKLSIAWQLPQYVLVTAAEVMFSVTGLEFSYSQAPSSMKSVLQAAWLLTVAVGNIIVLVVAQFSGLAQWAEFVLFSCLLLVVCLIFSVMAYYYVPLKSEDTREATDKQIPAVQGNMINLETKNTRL
Outline: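 Rat SKPT renal proximal tubule cells were seeded and used 4 days later. Cells were given ice-cold washes, lysed and counted by scintillation, with protein by Bradford. Non-saturable uptake was taken with 10 mM Gly-Sar.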

[2] = target: T2, Solute carrier family 15 member 1 (Homo sapiens, UniProt P46059); assay: TP_TRANSPORTER: inhibition of Gly-Sar uptake (pH6.0) in Caco-2 cells; assay type: functional, cell-based
T2 sequence (P46059 whole entry): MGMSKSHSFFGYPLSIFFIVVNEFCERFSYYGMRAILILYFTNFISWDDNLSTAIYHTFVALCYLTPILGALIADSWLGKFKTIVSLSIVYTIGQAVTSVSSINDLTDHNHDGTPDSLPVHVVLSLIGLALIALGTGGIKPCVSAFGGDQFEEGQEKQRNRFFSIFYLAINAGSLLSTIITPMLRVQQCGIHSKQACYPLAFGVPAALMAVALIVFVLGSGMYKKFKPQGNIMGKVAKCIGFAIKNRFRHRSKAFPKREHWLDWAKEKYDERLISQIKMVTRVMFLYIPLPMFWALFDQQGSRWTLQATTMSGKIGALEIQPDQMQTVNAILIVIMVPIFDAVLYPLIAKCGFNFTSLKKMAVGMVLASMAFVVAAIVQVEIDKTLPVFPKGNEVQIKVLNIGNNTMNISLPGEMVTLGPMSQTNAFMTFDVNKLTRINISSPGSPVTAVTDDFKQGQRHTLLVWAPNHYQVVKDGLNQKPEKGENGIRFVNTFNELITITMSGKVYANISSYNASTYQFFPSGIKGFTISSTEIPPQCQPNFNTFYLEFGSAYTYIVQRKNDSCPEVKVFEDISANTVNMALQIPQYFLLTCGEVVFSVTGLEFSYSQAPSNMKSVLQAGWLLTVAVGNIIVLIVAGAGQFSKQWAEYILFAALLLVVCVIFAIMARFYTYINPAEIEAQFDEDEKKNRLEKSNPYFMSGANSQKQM

CC1(C)S[C@@H]2[C@H](N)C(=O)N2[C@H]1C(=O)O
Ki [1]: 19 mM | Ki [2]: > 30 mM

CC(=O)OCC1=C(C(=O)O)N2C(=O)[C@@H](N)[C@H]2SC1
Ki [1]: 4.9 mM | Ki [2]: > 10 mM

CO/N=C(\C(=O)N[C@@H]1C(=O)N2C(C(=O)[O-])=C(C[N+]3(C)CCCC3)CS[C@H]12)c1csc(N)n1
Ki [1]: 11.4 mM | Ki [2]: > 30 mM

CC1(C)S[C@@H]2[C@H](NC(=O)[C@H](N)c3ccc(O)cc3)C(=O)N2[C@H]1C(=O)O [AMOXICILLIN]
Ki [1]: 0.43 mM | Ki [2]: > 10 mM

N[C@@H](C(=O)N[C@@H]1C(=O)N2C(C(=O)O)=C(Cl)CS[C@H]12)c1ccccc1 [CEFACLOR ANHYDROUS]
Ki [2]: > 10 mM

CC1=C(C(=O)O)N2C(=O)[C@@H](NC(=O)[C@H](N)c3ccc(O)cc3)[C@H]2SC1 [CEFADROXIL]
Ki [2]: 7.2 mM

Cn1nnnc1SCC1=C(C(=O)O)N2C(=O)[C@@H](NC(=O)[C@H](O)c3ccccc3)[C@H]2SC1 [CEFAMANDOLE]
Ki [1]: 2.8 mM | Ki [2]: 8.1 mM

C=CC1=C(C(=O)O)N2C(=O)[C@@H](NC(=O)/C(=N\OCC(=O)O)c3csc(N)n3)[C@H]2SC1 [CEFIXIME]
Ki [1]: 2.6 mM | Ki [2]: 12 mM

CO[C@@]1(NC(=O)CSCC#N)C(=O)N2C(C(=O)O)=C(CSc3nnnn3C)CS[C@@H]21 [CEFMETAZOLE]
Ki [1]: 4.3 mM | Ki [2]: 28 mM

CO/N=C(\C(=O)N[C@@H]1C(=O)N2C(C(=O)O)=C(CSc3nc(C)c(CC(=O)O)s3)CS[C@H]12)c1csc(N)n1 [CEFODIZIME]
Ki [1]: 9 mM | Ki [2]: 22 mM

CO/N=C(\C(=O)N[C@@H]1C(=O)N2C(C(=O)O)=C(COC(C)=O)CS[C@H]12)c1csc(N)n1 [CEFOTAXIME]
Ki [1]: 20 mM | Ki [2]: > 30 mM

CO/N=C(\C(=O)N[C@@H]1C(=O)N2C(C(=O)[O-])=C(C[n+]3cccc4c3CCC4)CS[C@H]12)c1csc(N)n1 [CEFPIROME]
Ki [1]: 9.5 mM | Ki [2]: > 30 mM

NC(=O)c1cc[n+](CC2=C(C(=O)O)N3C(=O)[C@@H](NC(=O)[C@@H](c4ccccc4)S(=O)(=O)[O-])[C@H]3SC2)cc1 [CEFSULODIN]
Ki [1]: > 30 mM | Ki [2]: > 30 mM

CC(C)(O/N=C(\C(=O)N[C@@H]1C(=O)N2C(C(=O)[O-])=C(C[n+]3ccccc3)CS[C@H]12)c1csc(N)n1)C(=O)O [CEFTAZIDIME]
Ki [1]: > 10 mM | Ki [2]: > 10 mM

Nc1nc(/C(=C/CC(=O)O)C(=O)N[C@@H]2C(=O)N3C(C(=O)O)=CCS[C@H]23)cs1 [CEFTIBUTEN]
Ki [1]: 0.28 mM | Ki [2]: 0.34 mM

CO/N=C(\C(=O)N[C@@H]1C(=O)N2C(C(=O)O)=C(CSc3nc(=O)c(=O)[nH]n3C)CS[C@H]12)c1csc(N)n1 [CEFTRIAXONE]
Ki [1]: > 20 mM | Ki [2]: > 30 mM

CO/N=C(\C(=O)N[C@@H]1C(=O)N2C(C(=O)O)=C(COC(N)=O)CS[C@H]12)c1ccco1 [CEFUROXIME]
Ki [1]: > 0.003 mM and 12.6 mM | Ki [2]: > 5 mM and 26 mM

CC1=C(C(=O)O)N2C(=O)[C@@H](NC(=O)[C@H](N)c3ccccc3)[C@H]2SC1 [CEPHALEXIN ANHYDROUS]
Ki [1]: 0.075 mM

O=C(Cc1cccs1)N[C@@H]1C(=O)N2C(C(=O)[O-])=C(C[n+]3ccccc3)CS[C@H]12 [CEPHALORIDINE]
Ki [1]: 8.5 mM | Ki [2]: > 30 mM

CC(=O)OCC1=C(C(=O)O)N2C(=O)[C@@H](NC(=O)Cc3cccs3)[C@H]2SC1 [CEPHALOTHIN]
Ki [1]: 8.3 mM | Ki [2]: > 10 mM

CC(=O)OCC1=C(C(=O)O)N2C(=O)[C@@H](NC(=O)CSc3ccncc3)[C@H]2SC1 [CEPHAPIRIN]
Ki [1]: > 10 mM | Ki [2]: > 10 mM

CC1=C(C(=O)O)N2C(=O)[C@@H](NC(=O)[C@H](N)C3=CCC=CC3)[C@H]2SC1 [CEPHRADINE]
Ki [1]: 0.065 mM | Ki [2]: 9.8 mM

Cc1onc(-c2ccccc2Cl)c1C(=O)N[C@@H]1C(=O)N2[C@@H]1SC(C)(C)[C@@H]2C(=O)O [CLOXACILLIN]
Ki [1]: 0.95 mM | Ki [2]: 3 mM

CC1(C)S[C@@H]2[C@H](NC(=O)C3(N)CCCCC3)C(=O)N2[C@H]1C(=O)O [CYCLACILLIN]
Ki [1]: 0.044 mM | Ki [2]: 0.5 mM

Cc1onc(-c2c(Cl)cccc2Cl)c1C(=O)N[C@@H]1C(=O)N2[C@@H]1SC(C)(C)[C@@H]2C(=O)O [DICLOXACILLIN]
Ki [1]: 0.42 mM | Ki [2]: 7.2 mM

C=N[C@@H](C(=O)N[C@@H]1C(=O)N2[C@@H]1SC(C)(C)[C@@H]2C(=O)O)c1ccccc1 [METAMPICILLIN]
Ki [1]: 0.73 mM | Ki [2]: 12.7 mM

CO[C@@]1(NC(=O)C(C(=O)O)c2ccc(O)cc2)C(=O)N2C(C(=O)O)=C(CSc3nnnn3C)CO[C@@H]21 (some centres undefined) [MOXALACTAM]
Ki [1]: 0.087 mM | Ki [2]: 12.3 mM

Cc1onc(-c2ccccc2)c1C(=O)N[C@@H]1C(=O)N2[C@@H]1SC(C)(C)[C@@H]2C(=O)O [OXACILLIN]
Ki [1]: 3.3 mM | Ki [2]: 12 mM

CC1(C)S[C@@H]2[C@H](NC(=O)Cc3ccccc3)C(=O)N2[C@H]1C(=O)O [PENICILLIN G]
Ki [2]: > 30 mM
